pIC50: −log10 of the molar value. Values after ≈ are worked out from the molar mass of the structure shown. Active and inactive are the calls of the source. The calls are words filed in the database; no cut-off is given here.
What was measured:
[1] = Cytotoxicity against mouse RAW264.7 cells at 50 uM after 72 hrs by MTT assay; assay type: cell-based; details: read-out: INH
Procedure, shortened: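 RAW 264.7 cells were exposed to compounds for 72 h. Viability was scored by cellular MTT conversion to formazan.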

[2] = test system: Mycobacterium tuberculosis; test: Antimycobacterial activity against Mycobacterium tuberculosis H37Rv after 7 days by MABA assay; assay type: functional; details: 168 h
Procedure, shortened: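 M. tuberculosis H37Rv in 7H9-S medium with OADC, adjusted to McFarland No. 1 and diluted 1:20 for inoculum. Drugs were diluted in 7H9-S at four-fold the highest final concentration, then serially two-fold diluted in plates alongside drug-free growth and sterile controls. Alamar blue microplate read-out.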

DNA gyrase subunit B = DNA gyrase subunit B (Mycobacterium smegmatis, UniProt P0C559); test: Inhibition of Mycobacterium smegmatis GyrB ATPase activity expressed in Escherichia coli BL21 (DE3) after 2 hrs; parameters: species or system Mycolicibacterium smegmatis
DNA gyrase subunit B, sequence (P0C559 whole entry): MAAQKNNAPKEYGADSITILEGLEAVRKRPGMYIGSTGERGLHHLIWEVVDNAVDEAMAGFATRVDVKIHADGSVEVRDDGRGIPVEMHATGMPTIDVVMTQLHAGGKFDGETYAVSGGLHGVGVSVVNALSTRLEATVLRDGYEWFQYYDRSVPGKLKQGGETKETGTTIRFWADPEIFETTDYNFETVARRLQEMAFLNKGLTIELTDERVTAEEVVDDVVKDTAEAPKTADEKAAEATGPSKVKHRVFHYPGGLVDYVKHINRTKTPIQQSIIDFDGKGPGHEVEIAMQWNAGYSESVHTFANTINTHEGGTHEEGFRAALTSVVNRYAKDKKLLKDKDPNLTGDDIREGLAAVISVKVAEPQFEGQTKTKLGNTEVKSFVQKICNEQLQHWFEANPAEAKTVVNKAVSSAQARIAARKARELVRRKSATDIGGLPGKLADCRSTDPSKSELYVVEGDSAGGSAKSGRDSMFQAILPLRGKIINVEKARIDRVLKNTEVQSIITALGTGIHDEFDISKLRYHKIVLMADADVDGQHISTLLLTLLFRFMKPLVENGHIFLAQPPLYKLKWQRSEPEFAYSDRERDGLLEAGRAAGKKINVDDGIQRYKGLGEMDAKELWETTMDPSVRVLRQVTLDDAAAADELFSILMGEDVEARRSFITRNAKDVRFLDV

Escherichia coli = test: Inhibition of Escherichia coli DNA gyrase
Staphylococcus aureus = test: Inhibition of Staphylococcus aureus GyrB
[3] = target: DNA gyrase subunit A/DNA gyrase subunit B (Mycobacterium tuberculosis (strain ATCC 25618 / H37Rv), UniProt P9WG45+P9WG47); test: Inhibition of Mycobacterium tuberculosis DNA gyrase super coiling activity of relaxed pBR322 using ethidium bromide staining by agarose gel electrophoresis
DNA gyrase subunit A/DNA gyrase subunit B, sequence (P9WG45 whole entry): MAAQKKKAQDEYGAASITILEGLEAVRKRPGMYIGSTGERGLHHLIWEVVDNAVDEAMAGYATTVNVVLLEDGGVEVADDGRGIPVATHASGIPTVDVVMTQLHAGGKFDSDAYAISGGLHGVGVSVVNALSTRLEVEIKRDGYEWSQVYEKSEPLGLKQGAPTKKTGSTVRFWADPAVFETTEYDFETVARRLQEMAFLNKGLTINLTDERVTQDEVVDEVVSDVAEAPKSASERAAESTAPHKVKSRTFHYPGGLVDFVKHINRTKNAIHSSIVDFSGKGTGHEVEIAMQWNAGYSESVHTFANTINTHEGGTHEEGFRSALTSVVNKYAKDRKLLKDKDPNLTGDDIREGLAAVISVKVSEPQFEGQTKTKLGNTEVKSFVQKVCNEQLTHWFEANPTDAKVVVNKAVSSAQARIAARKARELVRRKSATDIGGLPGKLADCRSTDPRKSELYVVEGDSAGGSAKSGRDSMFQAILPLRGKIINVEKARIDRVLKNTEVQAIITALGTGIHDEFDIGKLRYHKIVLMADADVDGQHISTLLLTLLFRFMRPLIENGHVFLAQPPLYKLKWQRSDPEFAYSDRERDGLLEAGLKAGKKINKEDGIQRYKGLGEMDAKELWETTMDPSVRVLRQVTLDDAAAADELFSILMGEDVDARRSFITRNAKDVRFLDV
DNA gyrase subunit A/DNA gyrase subunit B, sequence (P9WG47 whole entry): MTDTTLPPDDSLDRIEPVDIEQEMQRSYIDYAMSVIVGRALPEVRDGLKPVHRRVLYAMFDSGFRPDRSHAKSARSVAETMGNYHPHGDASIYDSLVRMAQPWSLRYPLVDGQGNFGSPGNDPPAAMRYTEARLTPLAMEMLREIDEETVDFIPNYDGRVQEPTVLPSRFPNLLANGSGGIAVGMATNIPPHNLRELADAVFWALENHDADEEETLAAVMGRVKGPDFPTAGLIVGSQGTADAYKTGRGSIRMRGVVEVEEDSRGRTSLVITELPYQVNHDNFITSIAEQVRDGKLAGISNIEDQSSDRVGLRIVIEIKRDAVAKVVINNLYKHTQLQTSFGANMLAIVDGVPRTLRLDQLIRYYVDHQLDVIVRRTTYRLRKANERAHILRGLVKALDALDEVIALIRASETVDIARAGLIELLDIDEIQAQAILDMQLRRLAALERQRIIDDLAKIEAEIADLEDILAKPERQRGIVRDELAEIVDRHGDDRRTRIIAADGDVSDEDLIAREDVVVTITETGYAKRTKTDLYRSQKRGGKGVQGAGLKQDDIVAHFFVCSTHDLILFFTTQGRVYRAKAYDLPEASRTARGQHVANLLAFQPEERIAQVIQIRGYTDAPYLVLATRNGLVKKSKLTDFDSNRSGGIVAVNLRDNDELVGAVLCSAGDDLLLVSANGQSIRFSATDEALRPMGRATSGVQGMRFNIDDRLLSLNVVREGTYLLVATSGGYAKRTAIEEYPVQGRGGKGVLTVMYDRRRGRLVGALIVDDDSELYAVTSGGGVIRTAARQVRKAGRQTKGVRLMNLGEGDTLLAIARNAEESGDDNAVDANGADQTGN

| Compound | cytotoxicity at 72 h, 50 µM [1] [%] | MIC [2] [µM] | pIC50 (DNA gyrase subunit B) | inhibition (Escherichia coli) | inhibition (Staphylococcus aureus) | pIC50 [3] |
| --- | --- | --- | --- | --- | --- | --- |
| CCOC(=O)c1sc(-c2ccccn2)nc1N1CCC(NCc2ccc(Cl)c(Cl)c2)CC1 | 30.1 | > 102 | – | – | – | – |
| CCOC(=O)c1sc(-c2ccccc2)nc1N1CCC(NCc2ccc(F)cc2)CC1 | 6.23 | 28.4 (≈ 12.5 µg/mL) | 4.62 | inactive | inactive | 4.57 |
| CCOC(=O)c1sc(-c2ccccc2)nc1N1CCC(NCc2ccc(C(F)(F)F)cc2)CC1 | 22.7 | 102 (≈ 50 µg/mL) | – | – | – | – |
| CCOC(=O)c1sc(-c2ccccn2)nc1N1CCC(NCc2ccccc2)CC1 | 14.6 | 59.2 (≈ 25 µg/mL) | – | – | – | – |
| CCOC(=O)c1sc(-c2ccccc2)nc1N1CCC(NCc2ccccc2)CC1 | 11.7 | 119 (≈ 50 µg/mL) | – | – | – | – |
| CCOC(=O)c1sc(-c2ccncc2)nc1N1CCC(NCc2ccccc2)CC1 | 10.8 | 59.2 (≈ 25 µg/mL) | – | – | – | – |
| CCOC(=O)c1sc(-c2ccccc2)nc1N1CCC(NCc2ccc(Cl)cc2Cl)CC1 | 9.43 | 51 (≈ 25 µg/mL) | – | – | – | – |
| CO[C@@H]1[C@@H](OC(N)=O)[C@@H](O)[C@H](Oc2ccc3c(O)c(NC(=O)c4ccc(O)c(CC=C(C)C)c4)c(=O)oc3c2C)OC1(C)C [NOVOBIOCIN] | – | > 200 | – | inactive | inactive | – |
| CCOC(=O)c1sc(-c2ccccc2)nc1N1CCC(NCc2cccc(C(F)(F)F)c2)CC1 | 28.1 | 102 (≈ 50 µg/mL) | 4.57 | – | inactive | – |
| CCOC(=O)c1sc(-c2ccccn2)nc1N1CCC(NCc2ccc(C(F)(F)F)cc2)CC1 | 14.6 | 51 (≈ 25 µg/mL) | – | – | – | – |
| CCOC(=O)c1sc(-c2ccncc2)nc1N1CCC(NCc2cccc(C(F)(F)F)c2)CC1 | 14.3 | 51 (≈ 25 µg/mL) | – | – | – | – |
| CCOC(=O)c1sc(-c2ccccn2)nc1N1CCC(NCc2ccc(OCc3ccccc3)cc2)CC1 | 12.8 | 47.3 (≈ 25 µg/mL) | – | – | – | – |
| CCOC(=O)c1sc(-c2ccncc2)nc1N1CCC(NCc2ccc(F)cc2)CC1 | 17.4 | 56.8 (≈ 25 µg/mL) | – | – | – | – |
| CCOC(=O)c1sc(-c2ccncc2)nc1N1CCC(NCc2ccc(OCc3ccccc3)cc2)CC1 | 8.04 | 47.3 (≈ 25 µg/mL) | – | – | – | – |
| CCOC(=O)c1sc(-c2ccncc2)nc1N1CCC(NCc2ccc(Cl)c(Cl)c2)CC1 | 32.2 | 102 (≈ 50 µg/mL) | – | – | – | – |
| CCOC(=O)c1sc(-c2ccccn2)nc1N1CCC(NCc2ccc(F)cc2)CC1 | 12.6 | 28.4 (≈ 12.5 µg/mL) | – | – | – | – |
| CCOC(=O)c1sc(-c2ccncc2)nc1N1CCC(NCc2ccc(C(F)(F)F)cc2)CC1 | 18.1 | 102 (≈ 50 µg/mL) | – | – | – | – |
| CCOC(=O)c1sc(-c2ccncc2)nc1N1CCC(NCc2ccc(OC)cc2)CC1 | 16.1 | 110 (≈ 50 µg/mL) | – | – | – | – |
| CCOC(=O)c1sc(-c2ccccn2)nc1N1CCC(NCc2cccc(C(F)(F)F)c2)CC1 | 19.2 | 25.5 (≈ 12.5 µg/mL) | 4.54 | – | inactive | – |
| CCOC(=O)c1sc(-c2ccccc2)nc1N1CCC(NCc2ccc(OCc3ccccc3)cc2)CC1 | 18.4 | 47.4 (≈ 25 µg/mL) | – | – | – | – |
| CCOC(=O)c1sc(-c2ccncc2)nc1N1CCC(NCc2ccc(Cl)cc2Cl)CC1 | 18.4 | 25.4 (≈ 12.5 µg/mL) | 4.57 | – | inactive | – |
| CCOC(=O)c1sc(-c2ccccn2)nc1N1CCC(NCc2ccc(OC)cc2)CC1 | 4.62 | 55.2 (≈ 25 µg/mL) | – | – | – | – |
| CCOC(=O)c1sc(-c2ccccc2)nc1N1CCC(NCc2ccc(OC)cc2)CC1 | 8.4 | > 111 | – | – | – | – |
| CCOC(=O)c1sc(-c2ccccn2)nc1N1CCC(NCc2ccc(Cl)cc2Cl)CC1 | 18.6 | 50.9 (≈ 25 µg/mL) | – | – | – | – |
| CCOC(=O)c1sc(-c2ccccc2)nc1N1CCC(NCc2ccc(Cl)c(Cl)c2)CC1 | 18.1 | > 102 | – | – | – | – |

Source: ChEMBL document CHEMBL3085688, “Thiazole-aminopiperidine hybrid analogues: design and synthesis of novel Mycobacterium tuberculosis GyrB inhibitors” (Eur J Med Chem, 2013)
